Compounds with a hit are over-represented: about 0.72% of the library has one in this group of screens.
bIAP act: intestinal alkaline phosphatase (bovine) activation | purified bovine IAP, CDP-star luminescence, 30 min; hits give high values; fold of DMSO-control signal, blank-subtracted | activation factor at 20 µM | hit rate 0.17% among 200,000 | AID 1016;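 active = activation factor of 2 or more at 20 µM, a signal rise over negative controls twice the positive control's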
mIAP inh: mouse IAP inhibition; inhibition, % at 10 µM; AID 2806; hit rate 0.2% among 330,000; purified mouse IAP, CDP-Star luminescence, 30 min;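 active = inhibition of at least 40% at 10 µM in the primary screen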;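 also: plate controls were DMSO with enzyme for no effect and no enzyme wells for full effect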
hIAP act: human IAP activation | P09923 | AID 2524 | activation factor at 10 µM | hit rate 0.16% among 330,000 | purified human IAP, CDP-Star luminescence, 30 min; hits give high values; 1 = vehicle-only enzyme, 0 = enzyme-free background;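 active = activation factor of the enzyme at least 2-fold when tested at 20 µM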
Target sequence (P09923 whole entry, looked up): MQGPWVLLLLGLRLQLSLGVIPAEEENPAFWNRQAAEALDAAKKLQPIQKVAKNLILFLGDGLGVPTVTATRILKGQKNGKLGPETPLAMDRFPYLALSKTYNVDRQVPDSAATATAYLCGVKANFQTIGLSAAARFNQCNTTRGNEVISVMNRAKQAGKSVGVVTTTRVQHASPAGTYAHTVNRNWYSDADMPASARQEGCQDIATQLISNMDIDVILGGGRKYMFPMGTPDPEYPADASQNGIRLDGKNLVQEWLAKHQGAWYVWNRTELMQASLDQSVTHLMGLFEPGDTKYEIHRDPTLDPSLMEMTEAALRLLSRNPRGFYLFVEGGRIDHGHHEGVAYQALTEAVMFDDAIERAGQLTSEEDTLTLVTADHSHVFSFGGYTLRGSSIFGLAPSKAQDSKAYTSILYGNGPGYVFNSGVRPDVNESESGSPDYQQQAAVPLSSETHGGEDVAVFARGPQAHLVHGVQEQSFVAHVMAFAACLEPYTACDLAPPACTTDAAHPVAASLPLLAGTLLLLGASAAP
hIAP block: blocks human intestinal alkaline phosphatase; AID 2544; P09923; hit rate 0.12% among 330,000; inhibition, % at 10 µM; purified IAP, CDP-Star luminescence, 30 min;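 active = inhibition reaching a set limit with compound at 10 µM in the primary screen, cut at about 35% in these data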;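 also: plate controls were DMSO wells with enzyme for no effect and no-enzyme buffer wells for full effect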
mIAP activ: mouse IAP activation. AID 2805. hit rate 0.24% among 330,000. activation factor at 10 µM. muIAP, CDP-Star luminescence, 30 min; hits give high values; 1 = vehicle-only enzyme signal, 0 = enzyme-free wells;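 active = activation factor of at least 2 at 20 µM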
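Assay system: mouse IAP enzyme / Compound: DMSO-dissolved test compounds / Timing: 30 min, room temperature / Measured by: luminescence from enzymatic CDP-Star hydrolysis / Control set: DMSO-only wells, enzyme-free buffer wells as negative control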
bIAP inh: blocks bovine intestinal alkaline phosphatase activity; purified bovine IAP, CDP-star luminescence, 30 min; inhibition, % at 20 µM; 190,000 tested, under 10 active;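 active = over 50% inhibition of intestinal alkaline phosphatase at 20 µM in the single-dose screen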
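Incubation: 30 min reaction at room temperature / Material: purified bovine intestinal alkaline phosphatase (IAP) enzyme / Input: enzyme at 1/65,000,000 dilution / Dosing: 20 µM single dose / Signal: CDP-star luminescence signal / Reagent: CDP-star chemiluminescent phosphatase substrate, 30 µM final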
mIAP inh conf: mouse IAP inhibition confirmation. shares compounds with mIAP inh. purified mouse IAP, CDP-Star luminescence, 30 min. inhibition, % at 10 µM. hit rate 4.7% among 11,000. AID 434971;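 active = inhibition of at least 40% at 10 µM in either of the two replicates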;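 also: plate controls were DMSO wells with enzyme for no effect and buffer wells lacking enzyme for full effect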
The depositor's hits bear a star; i = inactive; . = not tested or not shown; ! = not confirmed by another sample.

SMILES	bIAP act	mIAP inh	hIAP act	hIAP block	mIAP activ	bIAP inh	mIAP inh conf
C=Cc1c(C)c2cc3[nH]c(cc4nc(cc5nc(cc1[nH]2)C(C)=C5CCC(=O)O)C(CCC(=O)O)=C4C)c(C)c3C=C	.	42*!	0.86	14	0.58	.	42*
O=C(NCC1CCN(Cc2cccc(Cl)c2)CC1)Nc1ccccc1Cl	.	-173	1.6	-58	2.7*	.	-118
O=C(N=C1SC2CS(=O)(=O)CC2N1c1ccc(OC(F)(F)F)cc1)C1CC1 (stereo not given)	.	1	0.94	6	0.99	.	.
O=C(CN1C(=O)/C(=C/c2ccccc2)SC1=S)NNC(=O)c1ccccc1O	1	41*	1.6	-58	0.59	-3	43*
O=C(CCCN1C(=O)/C(=C/c2ccco2)SC1=S)Nc1ccccc1C(=O)O	.	69*	0.93	7	0.31	.	62*
CCN1CCN(S(=O)(=O)c2ccc(Cl)c(C(=O)NCc3nc4ccccc4[nH]3)c2)CC1	.	10	1	-4	0.9	.	.
CN(C)c1ccc(N=C/C=C2/N(C)c3ccccc3C2(C)C)cc1	0.6	.	.	.	.	37	.
O=C1CC(c2ccco2)CC(O)=C1C=Nc1cc(Cl)ccc1O (stereo not given)	1.4	64*	1.7	-68	0.36	-42	70*
O=C(N/N=C/c1ccc[nH]1)c1ccc2c(c1)OCO2	1	50*	1.1	-12	0.5	2	64*
N#Cc1c(-c2ccccc2)c(-c2ccccc2)nn(CC(=O)NNC(=O)Nc2ccc(Cl)c(Cl)c2)c1=O	1.1	0	1.3	-26	1	-15	.
COc1cc(/C=C2\CCC/C(=C\c3ccc(O)c(OC)c3)C2=O)ccc1O	.	30	0.66	34	0.69	.	.
COCCNS(=O)(=O)c1ccc2c(c1)oc(=O)c1cc(S(=O)(=O)NCCOC)ccc12	1	0	1.1	-11	1	-2	.
CC(NC(=S)NCc1ccc(F)cc1)C12CC3CC(CC(C3)C1)C2 (stereo not given)	0.9	-308	1.3	-26	4.1*	8	-319
COc1cc2c(cc1OC)CN(C(=O)COc1ccccc1[N+](=O)[O-])CC2	.	-1	1.2	-16	1	.	.
CC(C(=O)Nc1ccc(C(=O)O)c(O)c1)N1C(=O)/C(=C\c2ccco2)SC1=S (stereo not given)	.	62*	1.2	-20	0.38	.	73*
COc1ccc(C2CC(c3ccccc3Br)=NN2c2ccc(S(N)(=O)=O)cc2)cc1 (stereo not given)	.	-17	.	.	1.2	.	.
N#Cc1c(SCC(=O)Nc2nccs2)sc2c(O)cc(=O)[nH]c12	.	48*	0.95	5	0.53	.	63*
COc1ccc(N=C2SC(C(N)=O)CC(=O)N2CCc2ccc(OC)c(OC)c2)cc1 (stereo not given)	0.9	44*	1.2	-18	0.56	6	50*
COc1ccc(CN2C3CCCC2CC(NC(=O)Nc2ccccc2)C3)cc1 (stereo not given)	0.9	-426	0.82	18	5.3*	9	-365
CCN(CC)S(=O)(=O)c1cccc(NC(=O)Nc2cccc(C(F)(F)F)c2)c1	0.7	i	1.2	-18	7.4*	34	-357
CCOc1ccccc1/C=C(\C#N)C(=O)NC1CC1	.	-8	1.1	-11	1.1	.	.
OC(c1ccccc1)c1nc2ccccc2[nH]1 (stereo not given)	.	-1	0.9	10	1	.	.
C[C@@H](C(=O)Nc1ccc2ccccc2c1)[C@H]1C[C@]1(C)[C@H](NC(=O)OCc1ccccc1)c1ccccc1	0.9	-50	1	-2	1.5	8	.
O=C(Cn1c(-c2ccccc2Cl)nc2ccccc21)Nc1cccc(Cl)c1	1.1	-183	0.95	5	2.8*	-12	-151
Cc1ccccc1CC1(CO)CCCN(C(=O)c2ccc3ncccc3c2)C1 (stereo not given)	1.1	-2	0.97	3	1	-9	.
SMILES	bIAP act	mIAP inh	hIAP act	hIAP block	mIAP activ	bIAP inh	mIAP inh conf
CCc1cc(Cn2nc(-c3ccccc3)cc2C(=O)NCc2cccc(C(F)(F)F)c2)on1	.	-244	0.95	5	3.4*	.	-152
CCC/C(=N\NC(=O)C1CC1)c1ccc(Br)cc1	.	-4	0.79	21	1	.	.
O=C(Nc1cccc(S(=O)(=O)N2CCCCC2)c1)Nc1ccc(Cl)cc1Cl	1.1	-441	0.87	13	5.4*	-6	-341
CCCc1c(NC(=O)Nc2ccc(F)cc2)cnn1-c1ccc(Cl)cc1	.	-278	1.4	-43	3.8*	.	-142
Cc1ccc(C(=O)N(CC(C)C)c2c(N)n(Cc3ccccc3)c(=O)[nH]c2=O)o1	.	3	0.96	4	0.97	.	.
O=S(=O)(Cc1ccccc1Cl)NCCc1ccccc1	0.8	-6	1.2	-23	1.1	20	.
CCc1ccc(NC(=S)NC2CC3CCC(C2)N3Cc2ccco2)cc1 (stereo not given)	0.9	-32	1	-4	1.3	5	.
CSc1nc(N)nc2c1ncn2CC(=O)N1CCN(Cc2c(C)cc(C)cc2C)CC1	.	-10	1.1	-7	1.1	.	.
COC(=O)C/C=N/N=C1/NC(=O)/C(=C/C(=O)O)S1	.	54*	0.82	18	0.47	.	42*
CCOc1ccccc1NC(=O)CN1CCC(NC(=O)Nc2ccccc2)CC1	.	-249	1.8	-81	3.5*	.	-199
COC(=O)c1[nH]c2ccccc2c1NC(=O)CN1CCCCCC1	1.2	4	1.1	-7	0.96	-17	.
COc1ccc(C(=O)COC(=O)CN2C(=O)C3C4CCC(C4)C3C2=O)cc1 (stereo not given)	.	0	1.1	-10	1	.	.
Cc1ccc(/C=C2\SC(=S)N(C3CCS(=O)(=O)C3)C2=O)o1 (stereo not given)	1	39	0.91	9	0.61	-2	.
COc1ccc(NC(=O)c2csc(Cc3ccccc3)n2)cc1	0.4	7	0.87	13	0.93	.	.
COc1ccc(C[C@H]2CN3C(=NC[C@@H]3Cc3ccc(O)cc3)N2C[C@H](C)NC(=O)c2ccc(C)c(Br)c2)cc1	.	-20	1.1	-6	1.2	.	.

Source: PubChem
